G6PDH counter: counter-screen for G6PDH assay hits: L. mesenteroides G6PDH inhibition | Purified L. mesenteroides G6PDH, diaphorase/resazurin coupled fluorescence, 45 min | inhibition, % at 5 µM | AID 1020 | hit rate 0.12% among 200,000; in the data active means inhibition above about 50%
HKDC1 inh: blocks human hexokinase HKDC1 activity. Q2TB90. recombinant HKDC1, G6PDH/diaphorase resazurin coupled fluorescence. inhibition, % at 20 µM. hit rate 0.16% among 340,000. AID 493160;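 active means inhibition above about 35% when tested at 20 µM, limit read from the data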;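 further: plate controls were DMSO wells with enzyme for no effect and DMSO wells lacking enzyme for full effect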
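test system = in-house recombinant HK5 (HKDC1) enzyme | amount = HKDC1 at 5 µg/mL | control set = DMSO-enzyme wells negative, buffer-substituted wells positive | compound = one dose of 20 µM, 1% DMSO | schedule = reaction time 90 min, room temperature, protected from light | technique = resorufin fluorescence at 613 nm | reagent = glucose with 1 mM ATP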
PfG6PD inh: PfG6PD (Plasmodium falciparum) enzyme inhibition | inhibition, % at 20 µM | PfGluPho enzyme, NADPH resazurin-diaphorase fluorescence | hit rate 0.78% among 350,000;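 active means inhibition reaching at least a set limit at 20 µM in the primary screen, cut at about 59% in these data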;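 further: 0% = DMSO wells with substrate and 100% = DMSO wells lacking glucose-6-phosphate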
Diaphorase inh: counter-screen for diaphorase-based assays: diaphorase inhibitors and chemical oxidizers; diaphorase resazurin-to-resorufin fluorescence, NADH, 16 min; bacterial (C. kluyveri) enzyme, not human; inhibition, % at 20 µM; hit rate 0.69% among 190,000; AID 1217;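 active means primary screen inhibition at 20 µM above a set limit, cut at about 50% in these data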;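 further: plate controls were DMSO with full reaction for no effect and wells lacking NADH for full effect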
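controls = No-NADH positive control and DMSO neutral control | system = Clostridium kluyveri diaphorase enzyme | timing = reaction incubation of 16 min at room temperature | signal = resorufin fluorescence 544/590 nm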
* = called active by the depositor; / = not tested or not shown. Rows were chosen to be rich in hits. Some 1.2% of all compounds tested hit in one or more screens of this group.

SMILES | G6PDH counter | HKDC1 inh | PfG6PD inh | Diaphorase inh
COc1ccc(NC(=O)c2cc3cccc(OC)c3oc2=Nc2ccc(C(=O)O)cc2)cc1OC | -2 | 16 | -4 | 78*
COC(=O)[C@@]1(Cc2ccc(F)cc2)[C@H]2c3cc(C(=O)N4CCCC4)n(CCc4ccc(O)c(O)c4)c3C[C@H]2CN1C(=O)c1ccccc1 | 25 | / | / | 52*
COc1ccc(NC(=O)C(c2ccccn2)N(C(C)=O)c2ccc(C)cc2)cc1 (centres undefined) | 17 | -9 | 5 | 7
CCCn1c(CNc2ccccc2O)nc2ccccc21 | 62* | 12 | 34 | 32
O=C1C=C(O)c2c(O)cc(O)c(O)c2C1=O | / | -1 | 4 | /
O=c1c(O[C@@H]2O[C@H](CO)[C@H](O)[C@H](O)[C@H]2O)c(-c2ccc(O)c(O)c2)oc2cc(O)cc(O)c12 | 28 | / | / | 56*
O=C(CSc1nnc(-c2cccs2)o1)c1cccs1 | -1 | -7 | 0 | -4
O=C(O)CSc1c2ccccc2cc2ccccc12 | / | -1 | 8 | /
COc1ccc(NC(=O)Nc2ccc(O)c3ccccc23)cc1 | / | 24 | 72* | /
CN(CC(=O)NCC1CCCCC1)CC(=O)Nc1ccc(F)cc1 | / | -4 | -7 | /
COc1ccc(-c2nc3oc4cc(OC)ccc4c(=O)c3c(=O)n2Cc2ccco2)cc1 | -47 | -7 | 2 | 23
COc1cc(OC)cc(C(=O)NCc2cc(C)nc3ccccc23)c1 | 2 | 14 | 0 | 76*
COc1ccc(C(=O)N2CCN(Cc3cc(OC)c(O)c(OC)c3)CC2)cc1OC | 55* | -1 | -7 | 29
Nc1c(C(=O)NC2CC2)sc2nc3c(c(-c4ccco4)c12)CC/C3=C/c1ccco1 | 13 | 28 | 36 | 87*
O=C(Nc1ccc(N2CCCCC2)c(Cl)c1)c1ccc(N2CCOCC2)c([N+](=O)[O-])c1 | 9 | 1 | 19 | 3
CCOP(=O)(OCC)c1nc(/C=C/c2ccccc2)oc1NCc1ccc(OC)cc1 | 8 | 12 | 8 | 52*
CCOc1cc(N2CCOCC2)c(OCC)cc1NC(=O)COC(=O)c1ccccc1C | -4 | 6 | 19 | 5
O=C1c2c(O)cc(O)cc2O[C@H](c2ccc(O)c(O)c2)[C@H]1O | / | -8 | -20 | /
O=C1CCNc2cc3ccccc3cc21 | 58* | 18 | 57 | 66*
O=C(CNc1cc(S(=O)(=O)N2CCOCC2)ccc1N1CCCC1)Nc1ccc(Cl)cc1 | / | -2 | 9 | /
Cc1cc(-c2n[nH]c(=S)n2/N=C/c2cccc([N+](=O)[O-])c2)n[nH]1 | -2 | 13 | 15 | 62*
CN(CC(=O)Nc1ccccc1Br)C(=O)c1ccc(-c2ccc(Cl)cc2)o1 | / | 2 | 14 | /
CS(=O)(=O)c1ccc(Cl)c(NC(=O)CCN2C(=O)NC3(CCCC3)C2=O)c1 | / | -2 | -13 | /
O=C(CSc1nnc(Cc2cc(=O)[nH]c(=O)[nH]2)n1-c1ccccc1)N1CCCCC1 | 1 | -3 | 26 | 12
O=C(NCC(c1ccco1)N1CCCC1)c1ccc(Cl)c(S(=O)(=O)N2CCc3ccccc32)c1 (centres undefined) | / | -6 | 5 | /
SMILES | G6PDH counter | HKDC1 inh | PfG6PD inh | Diaphorase inh
Cc1cc(NC(=O)c2ccc(Br)o2)ccc1NC(=O)c1ccco1 | / | -4 | 28 | /
CCOC(=O)Cc1ccc(NC(=O)c2cccc([N+](=O)[O-])c2)cc1 | 11 | -8 | 16 | 9
Cc1ccc(NCc2ccc(O)c3ncccc23)cc1C | 43 | -12 | 33 | 78*
CC(C)c1nc2sc3c(NCc4ccco4)ncnc3c2c2c1COC(C)(C)C2 | 13 | 24 | 47 | 104*
O=C(CN1CCN(C(=O)C2CCCO2)CC1)Nc1ccc(F)cc1 (centres undefined) | / | -4 | -6 | /
O=C(NNC(=O)c1cccs1)c1cccnc1 | / | -7 | 2 | /
O=C(N/N=C/c1ccc(-c2ccccc2[N+](=O)[O-])o1)c1cccnc1 | -25 | 13 | 29 | 59*
COC(=O)CCC(=O)OC1(C)C(=O)C=C2C=C(C3CC3)N(CCCCO)C=C2C1=O (centres undefined) | / | 20 | 52 | /
COC(=O)CCCC1=CC2=C(c3ccccc3)C(=O)C(C)(OC(=O)C3CCCC3)C(=O)C2=CN1C1CC1 (centres undefined) | / | 11 | 14 | /
Cc1cc(N=Cc2c(O)ccc3cc(Br)ccc23)no1 | 23 | 24 | 9 | 64*
COCCCn1c(=S)[nH]c2c(sc3ccccc32)c1=O | 4 | -2 | 13 | 64*
CCOc1ccc2nc(NC(=O)CSc3nc(-c4ccccc4)c(C#N)c(=O)[nH]3)sc2c1 | 5 | -3 | -61 | 59*
CCOC(=O)c1c2ccc(OCC(=O)N/N=C/c3ccccc3C(F)(F)F)cc2n2ccccc12 | 38 | / | / | 52*
CCCCN(Cc1ccco1)S(=O)(=O)c1csc(C(N)=O)c1 | / | -2 | 0 | /
